Reference: ChEMBL document CHEMBL3603784, “Novel hybrids of 3-n-butylphthalide and edaravone: Design, synthesis and evaluations as potential anti-ischemic stroke agents” (2015)
Calls of active or inactive are those of the source. The rule behind the calls is not given here.

How the values were obtained:
[1] = Antiplatelet activity in rabbit platelet rich plasma assessed as inhibition of ADP-induced platelet aggregation at 0.1 mM preincubated for 5 mins followed by ADP addition measured after 5 mins by Born's turbidimetric method relative to control; assay type: functional; details: Oryctolagus cuniculus
Summary of the method: (§1)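 Rabbit PRP was taken from centrifugation supernatant, and PPP was obtained at 3000 rpm for 10 min. PRP was pretreated in duplicate with test agent or vehicle for 5 min at 37 °C, then given ADP (10 µM) or AA (1 mM). Aggregation was followed turbidimetrically by optical density. Results are % inhibition versus vehicle-treated, inducer-exposed samples, n = 6, mean ± SD.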

[2] = Neuroprotective activity against H2O2-induce cell damage in rat PC12 cells assessed as cell viability at 10 uM preincubated for 1 hr followed by H2O2 induction measured after 3 hrs by MTT assay (reference value: 50.85%); assay type: functional; details: PC-12, read-out: Activity
PC-12 [3] = experiment: Antioxidant activity in rat PC12 cells assessed as reduction of H2O2/Fe2+-mediated hydroxyl radical formation at 10 uM preincubated for 1 hr followed by H2O2/Fe2+ addition by Griess assay; assay type: functional
Summary of the method: (§2)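 PC12 cells grown in DMEM with 10% heat-inactivated horse serum, 5% FBS, 1.0 mM sodium pyruvate, penicillin/streptomycin, 37 °C, 5% CO2. Cells pretreated in triplicate for 1 h, then exposed to 1 mM H2O2/20 µM Fe2+ (pH 7.4). After a medium change, cells were collected in 0.5 mL phosphate buffer (pH 7.4). Hydroxyl radical activity was read by Griess assay.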

PC-12 [4] = experiment: Antioxidant activity in rat PC12 cells assessed as reduction of NADH-mediated superoxide anion radical formation at 10 uM preincubated for 1 hr followed by NADH addition by NBT assay; assay type: functional
Summary of the method: (§3)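 PC12 cells were cultured as for the other PC12 assays and pretreated in triplicate for 1 h. Each tube then received DMSO, 468 µM NADH and 300 µM NBT. Superoxide activity was read by NBT assay, with DMSO used to fully dissolve the formazan.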

[5] = Antiplatelet activity in rabbit platelet rich plasma assessed as inhibition of arachidonic acid-induced platelet aggregation at 0.1 mM preincubated for 5 mins followed by arachidonic acid addition measured after 5 mins by Born's turbidimetric method relative to control; assay type: functional; details: Oryctolagus cuniculus; summary of the method: as §1
[6] = Antiplatelet activity in rabbit platelet rich plasma assessed as inhibition of ADP-induced platelet aggregation at 0.1 mM preincubated for 5 mins followed by ADP addition measured after 5 mins by Born's turbidimetric method in presence of edaravone relative to control; assay type: functional; details: Oryctolagus cuniculus; summary of the method: as §1
[7] = Antiplatelet activity in rabbit platelet rich plasma assessed as inhibition of arachidonic acid-induced platelet aggregation at 0.1 mM preincubated for 5 mins followed by arachidonic acid addition measured after 5 mins by Born's turbidimetric method in presence of edaravone relative to control; assay type: functional; details: Oryctolagus cuniculus; summary of the method: as §1
[8] = Neuroprotective activity against H2O2-induce cell damage in rat PC12 cells assessed as cell viability at 10 uM preincubated for 1 hr followed by H2O2 induction measured after 3 hrs by MTT assay in presence of edaravone (reference value: 50.85%); assay type: functional; details: PC-12, read-out: Activity
PC-12 [9] = experiment: Antioxidant activity in rat PC12 cells assessed as reduction of H2O2/Fe2+-mediated hydroxyl radical formation at 10 uM preincubated for 1 hr followed by H2O2/Fe2+ addition by Griess assay in presence of edaravone; assay type: functional; summary of the method: as §2
PC-12 [10] = experiment: Antioxidant activity in rat PC12 cells assessed as reduction of NADH-mediated superoxide anion radical formation at 10 uM preincubated for 1 hr followed by NADH addition by NBT assay in presence of edaravone; assay type: functional; summary of the method: as §3
[11] = Neuroprotective activity against H2O2-induce cell damage in rat PC12 cells assessed as cell viability at 1 uM preincubated for 1 hr followed by H2O2 induction measured after 3 hrs by MTT assay (reference value: 50.85%); assay type: functional; details: PC-12, read-out: Activity
PC-12 [12] = experiment: Neuroprotective activity against H2O2-induce cell damage in rat PC12 cells assessed as cell viability at 10 uM preincubated for 1 hr followed by H2O2 induction measured after 3 hrs by MTT assay; assay type: functional, cell-based
[13] = Antiplatelet activity in rabbit platelet rich plasma assessed as inhibition of ADP-induced platelet aggregation at 0.1 mM preincubated for 5 mins followed by ADP addition measured after 5 mins by Born's turbidimetric method in presence of NBP relative to control; assay type: functional; details: Oryctolagus cuniculus; summary of the method: as §1
[14] = Antiplatelet activity in rabbit platelet rich plasma assessed as inhibition of arachidonic acid-induced platelet aggregation at 0.1 mM preincubated for 5 mins followed by arachidonic acid addition measured after 5 mins by Born's turbidimetric method in presence of NBP relative to control; assay type: functional; details: Oryctolagus cuniculus; summary of the method: as §1
[15] = Neuroprotective activity against H2O2-induce cell damage in rat PC12 cells assessed as cell viability at 10 uM preincubated for 1 hr followed by H2O2 induction measured after 3 hrs by MTT assay in presence of NBP (reference value: 50.85%); assay type: functional; details: PC-12, read-out: Activity
PC-12 [16] = experiment: Antioxidant activity in rat PC12 cells assessed as reduction of H2O2/Fe2+-mediated hydroxyl radical formation at 10 uM preincubated for 1 hr followed by H2O2/Fe2+ addition by Griess assay in presence of NBP; assay type: functional; summary of the method: as §2
PC-12 [17] = experiment: Antioxidant activity in rat PC12 cells assessed as reduction of NADH-mediated superoxide anion radical formation at 10 uM preincubated for 1 hr followed by NADH addition by NBT assay in presence of NBP; assay type: functional; summary of the method: as §3

Structure (SMILES) | inhibition at 100 µM [1] [%] | viability at 10 µM [2] [%] | Activity (PC-12 [3]) [U/ml] | Activity (PC-12 [4]) [U/L] | inhibition at 100 µM [5] [%] | also measured
Clc1ccccc1CN1CCc2sccc2C1 [TICLOPIDINE] | 11.5 | 67.2 | 15.0616 | 26.9592 |  | 
CCCCC(OC(C)=O)c1ccccc1C(=O)Oc1cc(C(F)(F)F)nn1-c1ccc(Cl)cc1 (centres undefined) | 23.2 | 83 |  |  | 26.6 | 
CCCCC1OC(=O)c2ccccc21 (racemic) [RAC-3-N-BUTYLPHTHALIDE] | 22.9 | 71 | 16.2026 | 36.7429 | 14.1 | inhibition at 100 µM [6]: 28.1%; inhibition at 100 µM [7]: 42.5%; viability at 10 µM [8]: 76.6%; Activity (PC-12 [9]): 36.8347 U/ml; Activity (PC-12 [10]): 140.787 U/L
CCCCC(OC(C)=O)c1ccccc1C(=O)Oc1cc(C(F)(F)F)nn1-c1ccc(C)cc1 (centres undefined) | 25.5 |  |  |  | 40.7 | 
CCCCC(OC(C)=O)c1ccccc1C(=O)Oc1cc(C)nn1-c1ccc(F)cc1 (centres undefined) | 31.8 | 93.3 | 65.51 | 141.49 | 59.9 | viability at 1 µM [11]: 88.1%
CC(=O)Oc1ccccc1C(=O)O [ASPIRIN] |  | 77.4 | 30.6956 | 79.3793 | 16.2 | 
CCCCC(OC(C)=O)c1ccccc1C(=O)Oc1cc(C(F)(F)F)nn1-c1ccc(OC)cc1 (centres undefined) | 19.9 |  |  |  | 37.7 | 
CCCCC(OC(C)=O)c1ccccc1C(=O)Oc1cc(C(F)(F)F)nn1-c1ccc([N+](=O)[O-])cc1 (centres undefined) | 15.4 | 87.3 |  |  | 21.3 | 
CCCCC(OC(C)=O)c1ccccc1C(=O)O (centres undefined) | 17.7 |  | 17.6015 | 56.1954 | 27.7 | Activity (PC-12 [12]): Active
CCCCC(OC(C)=O)c1ccccc1C(=O)Oc1cc(C(F)(F)F)nn1-c1cccc(Cl)c1 (centres undefined) | 31.2 |  |  |  | 21.2 | 
CCCCC(OC(C)=O)c1ccccc1C(=O)Oc1cc(C)nn1-c1ccccc1 (centres undefined) | 23 |  |  |  | 15.4 | 
CCCCC(OC(C)=O)c1ccccc1C(=O)Oc1cc(C)nn1-c1cccc(Cl)c1 (centres undefined) | 35.2 |  |  |  | 46.1 | 
CCCCC(OC(C)=O)c1ccccc1C(=O)Oc1cc(C)nn1-c1ccc(OC)cc1 (centres undefined) | 30.2 |  |  |  | 29.4 | 
CC1=NN(c2ccc(F)cc2)C(=O)C1 | 13.5 |  | 31.7447 | 117.579 | 24.3 | Activity (PC-12 [12]): Active
CC1=NN(c2ccccc2)C(=O)C1 [EDARAVONE] | 24.8 | 76.9 | 25.2753 | 97.6942 | 25.5 | inhibition at 100 µM [13]: 28.1%; inhibition at 100 µM [14]: 42.5%; viability at 10 µM [15]: 76.6%; Activity (PC-12 [16]): 36.8347 U/ml; Activity (PC-12 [17]): 140.787 U/L
CCCCC(OC(C)=O)c1ccccc1C(=O)Oc1cc(C)nn1-c1ccc(Cl)cc1 (centres undefined) | 29.3 |  |  |  | 40.3 | 
CCCCC(OC(C)=O)c1ccccc1C(=O)Oc1cc(C(F)(F)F)nn1-c1ccccc1 (centres undefined) | 26.9 |  |  |  | 29.3 | 
CCCCC(OC(C)=O)c1ccccc1C(=O)Oc1cc(C)nn1-c1ccc(C)cc1 (centres undefined) | 21.3 | 86 |  |  | 20.5 | 
CCCCC(OC(C)=O)c1ccccc1C(=O)Oc1cc(C)nn1-c1ccc([N+](=O)[O-])cc1 (centres undefined) | 33.9 | 85.2 |  |  | 39.6 | 
CCCCC(OC(C)=O)c1ccccc1C(=O)Oc1cc(C(F)(F)F)nn1-c1ccc(F)cc1 (centres undefined) | 13.6 |  |  |  | 27.5 | 
